# Source: PubChem BioAssay
# An excerpt weighted towards active compounds, which were near 1.5% of everything screened.
# APJ ag: APJ receptor agonism; activation, % at 20 µM; hit rate 0.11% among 330,000; P35414; CHO-K1 APJ PathHunter beta-arrestin, luminescence; 0% DMSO wells, 100% apelin; AID 2520;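 active = activation more than six SD over the plate average, tested at 20 µM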;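 also: 0% = DMSO alone and 100% = apelin-13 at 10 nM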
#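 Assay system: engineered CHO-K1 APJ arrestin reporter cells; Amount: 1000 CHO-K1 reporter cells seeded per well; Dosing: one dose, 20 µM compound, 1% DMSO; Times: compound stimulation 90 min at 25 °C, detection 60 min; Measured by: luminescent beta-gal fragment complementation, chemiluminescent substrate; Read-out: APJ–arrestin association signal; Controls: DMSO vs Apelin-13 10 nM.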
# EBI2 block: blocks human EBI2 receptor beta-arrestin signaling. P32249. EBI2 beta-arrestin recruitment, luminescence, 7a,25-OHC stimulated. inhibition, % at 5 µM. hit rate 0.81% among 360,000. AID 651636; in the data active = inhibition above about 38%;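 also: enzyme fragment complementation signal reports receptor beta-arrestin coupling in cells; 0% = agonist plus DMSO wells and 100% = wells without agonist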
# CCR6 antag: blocks CCL20-driven beta-arrestin recruitment at human CCR6 | inhibition, % at 20 µM | P51684 | AID 493098 | hit rate 0.49% among 340,000 | CHO-K1 CCR6 PathHunter beta-arrestin, luminescence, CCL20-stimulated;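 active = compounds whose inhibition of the agonist-driven luminescence signal at 20 µM reaches about 50%, limit read from the data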;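 also: cells stimulated with CCL20 at 14 nM final; plate controls were DMSO with CCL20 for no effect and DMSO without agonist for full effect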
# Target sequence (P51684 whole entry, looked up): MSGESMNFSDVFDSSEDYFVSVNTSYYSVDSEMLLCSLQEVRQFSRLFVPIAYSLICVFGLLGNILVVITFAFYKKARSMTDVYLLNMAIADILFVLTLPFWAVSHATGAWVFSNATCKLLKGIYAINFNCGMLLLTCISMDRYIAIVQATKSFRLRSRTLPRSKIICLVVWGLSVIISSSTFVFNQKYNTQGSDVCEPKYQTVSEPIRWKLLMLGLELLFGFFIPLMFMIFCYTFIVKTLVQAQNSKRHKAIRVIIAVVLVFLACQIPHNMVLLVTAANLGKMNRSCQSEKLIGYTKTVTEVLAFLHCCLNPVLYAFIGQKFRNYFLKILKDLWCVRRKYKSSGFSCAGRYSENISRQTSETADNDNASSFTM
# CXCR6 inh: blocks human CXCR6 beta-arrestin recruitment; CHO-K1 PathHunter CXCR6 beta-arrestin, luminescence; inhibition, % at 20 µM; hit rate 0.36% among 360,000; in the data active = inhibition above about 34%, passing the limit was not always enough;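 also: antagonist mode with CXCL16 agonist at 10 nM final; 0% = 10 nM CXCL16 with DMSO and 100% = unstimulated wells without agonist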
# APJ antag: antagonists of human APJ apelin receptor. P35414. CHO-K1 APJ beta-arrestin complementation, luminescence. inhibition, % at 20 µM. hit rate 0.32% among 330,000. AID 2521;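 active = inhibition above about 40% at 20 µM, limit read from the data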;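 also: cells challenged with 10 nM apelin-13 agonist together with compound; plate controls were apelin-13 plus DMSO wells for no effect and DMSO wells lacking apelin-13 for full effect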
# APJ antag confirm: confirmation of human APJ apelin receptor antagonists. shares compounds with APJ antag. APJ beta-arrestin recruitment, luminescence, antagonist mode. inhibition, % at 20 µM. hit rate 66% among 950; in the data active = inhibition above about 50%
# * = called active by the depositor; x = no result given.
SMILES,APJ ag,EBI2 block,CCR6 antag,CXCR6 inh,APJ antag,APJ antag confirm
COCCCNC(=O)c1cccc2c(-c3cccc(C(N)=O)c3)coc12,x,-9,x,0,x,x
COc1ccc(NC(=S)N(Cc2ccc(N(C)C)cc2)Cc2ccco2)cc1,-6,24,11,-10,0,x
C/C(CCc1ccccc1)=N\NC(=S)NCCc1ccccc1,-3,29,40,26,6,x
CC(C)(C)CC(=O)Nc1cc2c3c(c1)CCC(=O)N3CCC2,0,-13,-3,0,8,x
O=C(CSc1ncnc2c1cnn2-c1ccccc1)Nc1ccccc1,2,-1,11,0,54*,27
CCC(C)NC(=O)c1ccccc1NS(=O)(=O)c1ccc(OC)c(OC)c1 (stereo unspecified),-4,-1,-1,2,20,x
COc1ccc(N=C2C(=O)N3c4c(cccc42)C(C)=CC3(C)C)cc1,-3,-2,50*,30,46*,89*
CCOc1ccc(CC(=NCCc2ccccc2)C2=C(O)CC(C)(C)CC2=O)cc1OCC,-3,5,6,9,-12,x
O=C(Cc1ccc(Cl)cc1)NN1C(=O)c2ccccc2C1=O,2,-1,5,-8,13,x
Cc1c(NS(=O)(=O)c2ccc(Cl)c(C(=O)OCC(=O)NCc3ccco3)c2)c(=O)n(-c2ccccc2)n1C,0,-5,-3,-2,49*,4
COc1nc(-c2ccccc2)cc(-c2ccc(OC)c(OC)c2)n1,0,-2,-18,1,-17,x
Cc1ccccc1NCC(=O)c1ccc(Br)cc1,-14,9,49,22,46*,99*
NS(=O)(=O)c1ccc(NC(=O)COC(=O)CCc2nc3ccccc3c(=O)[nH]2)cc1,-4,3,3,6,45*,31
S=C(N/N=C/c1ccc(Cl)cc1)N1CCOCC1,-7,-1,55*,39,41*,60*
C=CCN(CC=C)S(=O)(=O)c1ccc(NC(=S)NC(=O)/C=C/c2ccc(C)cc2)cc1,-1,15,18,9,-30,x
CC(=O)NC(=S)NNC(=O)CCc1ccccc1,-4,0,-1,17,23,x
CCN1CCN(c2cc(C)c3cc(NC(=O)Cc4ccccc4OC)ccc3n2)CC1,-9,-4,-1,-3,48*,13
O=C1NC(Cc2ccccc2)c2nc3cc(Cl)ccc3c(=O)n2-c2cc(Cl)ccc21 (stereo unspecified),-3,x,x,x,1,x
O=C(COC(=O)c1cccnc1Cl)c1ccc(Cl)cc1Cl,-13,-5,21,15,58*,60*
CCOC(=O)c1ccccc1NC(=O)COC(=O)C(CCSC)NC(=O)COc1ccccc1 (stereo unspecified),-5,2,5,-6,-49,x
O=C(COC(=O)C1CC(O)CN1S(=O)(=O)c1ccc(Cl)cc1)c1ccccc1 (stereo unspecified),-3,-2,1,0,-7,x
COc1ccccc1NS(=O)(=O)c1cc([N+](=O)[O-])ccc1N/N=C/c1c(C)[nH]c2ccccc12,-13,39*,58*,46*,58*,84*
CCN1/C(=C/c2ccc3cc(C)ccc3[n+]2CC)Sc2ccc3sccc3c21,6,3,40,37,40*,56*
O=C(c1cccc(NS(=O)(=O)c2ccc(Br)cc2)c1)N1CCN(c2ccccc2O)CC1,12,-5,5,-5,0,x
Cc1ccc(OCCSc2nc3ccccc3n2CC(=O)O)cc1,-2,-4,4,-8,-21,x
SMILES,APJ ag,EBI2 block,CCR6 antag,CXCR6 inh,APJ antag,APJ antag confirm
CC(C)OCCCn1c(=N)c(S(=O)(=O)c2ccccc2)cc2c(=O)n3ccccc3nc21,-4,9,1,10,43*,-14
Cc1ccc(CNc2nc(N)c([N+](=O)[O-])c(Nc3cccc(F)c3)n2)cc1,1,-1,0,9,41*,26
Cc1ccc(-c2nn(-c3ccccc3)cc2C=C2SC(=S)N(CCS(=O)(=O)O)C2=O)cc1,x,11,x,16,x,x
CC1(C(=O)NS(=O)(=O)c2cccc(Cl)c2)CCN1C(=O)Cc1ccc(-c2ccccc2)cc1 (stereo unspecified),x,0,x,8,x,x
CCCCCCCCCCCCCCCC(O)C(N)CO (stereo unspecified),-3,3,24,9,41*,47
Cc1nn(CCC(=O)NNC(=S)Nc2ccccc2)c(C)c1Br,-12,5,27,8,47*,100*
